Data from ChEMBL document CHEMBL1153911 (Bioorg Med Chem Lett, 2009).

Columns and labels:
Homo sapiens [1] = species on record: Homo sapiens; experiment: Selectivity ratio of Ki for kappa opioid receptor to Ki for mu opioid receptor
Summary of the method: (§1)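 CHO cell membranes (50 µg) expressing cloned mu, delta or kappa opioid receptors, labelled with […] (mu), [3H]NTI (delta) or [3H]norBNI (kappa), with varying drug concentrations, 90 min at 30 °C. […] IC50 from Hill-plot linear regression, converted to Ki by Cheng-Prusoff.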

Homo sapiens [2] = species on record: Homo sapiens; experiment: Selectivity ratio of Ki for delta opioid receptor to Ki for mu opioid receptor; summary of the method: as §1
Mu-type opioid receptor [3] = biological target: T1, Mu-type opioid receptor (Homo sapiens, UniProt P35372); experiment: […] activity against mu opioid receptor expressed in CHO cells assessed as stimulation [35S]GTPgammaS binding relative to DAMGO; type: functional, cell-based; design: concentration or dose not given beside the values
Summary of the method: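 Membranes (10 µg) from the same receptor-expressing CHO cells incubated 30 min with 10 µM GDP, 0.1 nM [35S]GTPγS and varying drug concentrations. Nonspecific binding defined by 10 µM unlabelled GTPγS. Relative Emax and EC50 from nonlinear regression of concentration-effect curves.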

Mu-type opioid receptor [4] = biological target: T1, Mu-type opioid receptor; details: CHO
[5] = biological target: Kappa-type opioid receptor (Homo sapiens, UniProt P41145); experiment: Displacement of [3H]norBNI from kappa opioid receptor expressed in CHO cells; type: cell-based
[6] = biological target: Delta-type opioid receptor (Homo sapiens, UniProt P41143); experiment: Displacement of [3H]NTI from delta opioid receptor expressed in CHO cells; type: cell-based
Summary of the method: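 CHO cell membranes (50 µg) expressing cloned mu, delta or kappa opioid receptors, labelled with […] (mu), [3H]NTI (delta) or [3H]norBNI (kappa), with varying drug concentrations, 90 min at 30 °C. IC50 from Hill-plot linear regression, converted to Ki by Cheng-Prusoff.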

Mu-type opioid receptor [7] = biological target: T1, Mu-type opioid receptor; experiment: Displacement of [3H]DAMGO from mu opioid receptor expressed in CHO cells; type: cell-based

T1 sequence (P35372 whole entry): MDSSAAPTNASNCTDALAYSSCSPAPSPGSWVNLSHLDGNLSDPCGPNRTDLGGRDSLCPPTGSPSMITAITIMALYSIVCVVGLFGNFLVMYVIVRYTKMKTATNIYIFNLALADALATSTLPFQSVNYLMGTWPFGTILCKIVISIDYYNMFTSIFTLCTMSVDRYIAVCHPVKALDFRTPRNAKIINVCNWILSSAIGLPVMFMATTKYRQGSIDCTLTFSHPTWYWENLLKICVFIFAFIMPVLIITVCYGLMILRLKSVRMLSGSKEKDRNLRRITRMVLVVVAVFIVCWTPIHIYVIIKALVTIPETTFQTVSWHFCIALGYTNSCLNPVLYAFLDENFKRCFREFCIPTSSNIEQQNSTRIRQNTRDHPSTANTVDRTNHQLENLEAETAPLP
Kappa-type opioid receptor, sequence (P41145 whole entry): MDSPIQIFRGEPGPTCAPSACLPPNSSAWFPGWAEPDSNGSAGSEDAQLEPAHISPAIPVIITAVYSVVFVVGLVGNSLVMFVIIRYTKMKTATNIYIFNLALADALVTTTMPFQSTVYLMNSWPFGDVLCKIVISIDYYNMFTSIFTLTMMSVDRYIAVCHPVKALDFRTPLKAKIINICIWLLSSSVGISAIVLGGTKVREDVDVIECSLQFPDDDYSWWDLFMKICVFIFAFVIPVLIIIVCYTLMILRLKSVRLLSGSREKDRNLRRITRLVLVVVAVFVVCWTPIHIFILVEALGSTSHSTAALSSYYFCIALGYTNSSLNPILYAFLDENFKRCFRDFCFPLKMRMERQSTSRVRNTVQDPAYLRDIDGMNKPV
Delta-type opioid receptor, sequence (P41143 whole entry): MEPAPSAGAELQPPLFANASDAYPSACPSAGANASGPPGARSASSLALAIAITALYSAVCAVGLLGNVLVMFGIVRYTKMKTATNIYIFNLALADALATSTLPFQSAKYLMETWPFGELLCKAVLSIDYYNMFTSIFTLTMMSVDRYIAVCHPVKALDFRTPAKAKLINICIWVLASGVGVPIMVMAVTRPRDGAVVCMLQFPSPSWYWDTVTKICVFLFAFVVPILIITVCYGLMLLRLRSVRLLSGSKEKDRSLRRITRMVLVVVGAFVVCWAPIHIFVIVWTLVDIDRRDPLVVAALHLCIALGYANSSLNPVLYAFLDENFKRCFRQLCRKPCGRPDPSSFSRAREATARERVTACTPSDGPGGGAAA

Compound	Ratio Ki (Homo sapiens [1])	Ratio Ki (Homo sapiens [2])	Activity (Mu-type opioid receptor [3]) [%]	Ke (Mu-type opioid receptor [4]) [nM]	Ki [5] [pM]	Ki [6] [pM]	Ki (Mu-type opioid receptor [7]) [pM]
O=C(O[C@@]12CCC(=O)[C@@H]3Oc4c(O)ccc5c4[C@@]31CCN(CC1CC1)[C@@H]2C5)c1cc2ccccc2cn1	> 146	> 146	0				
O=C(O[C@@]12CCC(=O)[C@@H]3Oc4c(O)ccc5c4[C@@]31CCN(CC1CC1)[C@@H]2C5)c1ccc2ccccc2n1	47	16	0				
O=C(O[C@@]12CCC(=O)[C@@H]3Oc4c(O)ccc5c4[C@@]31CCN(CC1CC1)[C@@H]2C5)c1ccccn1	182	838	0	0.2			
O=C(O[C@@]12CCC(=O)[C@@H]3Oc4c(O)ccc5c4[C@@]31CCN(CC1CC1)[C@@H]2C5)c1cccnc1	30	107	0				
O=C(O[C@@]12CCC(=O)[C@@H]3Oc4c(O)ccc5c4[C@@]31CCN(CC1CC1)[C@@H]2C5)c1cnc2ccccc2c1	55	304	22				
O=C(O[C@@]12CCC(=O)[C@@H]3Oc4c(O)ccc5c4[C@@]31CCN(CC1CC1)[C@@H]2C5)c1ccc2ccccc2c1	< 1	4	0				
COC(=O)/C=C/C(=O)N[C@@H]1CC[C@@]2(O)[C@H]3Cc4ccc(O)c5c4[C@@]2(CCN3CC2CC2)[C@H]1O5			0		940	27800	410
C[C@@H](O)[C@H](NC(=O)[C@H](NC(=O)[C@@H](NC(=O)[C@H](CCCNC(=N)N)NC(=O)C(Cc1c[nH]c2ccccc12)NC(=O)[C@@H](Cc1ccc(O)cc1)NC(=O)[C@H](CS)NC(=O)[C@H](N)Cc1ccccc1)[C@@H](C)O)C(C)(C)S)C(=O)O (stereo in doubt)	501	713	0				
O=C(O[C@@]12CCC(=O)[C@@H]3Oc4c(O)ccc5c4[C@@]31CCN(CC1CC1)[C@@H]2C5)c1ccncc1	9	73	0				
COc1cccc2c1[C@]13CCN(CC4CC4)[C@H](C2)[C@]1(OC)CCC(=O)C3	45	40					
O=C(O[C@@]12CCC(=O)[C@@H]3Oc4c(O)ccc5c4[C@@]31CCN(CC1CC1)[C@@H]2C5)c1ccccc1	5	> 81	0				
